Screening results as filed in PubChem BioAssay.
Only a selection was taken, and hits are over-represented in it overall.
IDH1 R132H inh – IDH1 R132H (human) inhibition; IDH1 R132H reductase, diaphorase/resazurin fluorescence, 60 min; inhibition, % at 10 µM; hit rate 0.18% among 70,000; O75874; AID 624101; in the data active = inhibition above about 34%; inconclusive = no clear call, values can overlap the other calls; inactive = below about 11%;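 note: 0% = DMSO and 100% = no enzyme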
T cruzi growth-1 – inhibitors of T. cruzi proliferation | T. cruzi beta-gal in NIH3T3, GalScreen luminescence, 90 h | inhibition, % at 8.34 µM | hit rate 5.9% among 77,000 | AID 624255;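 active = mean inhibition above about 93%, with at least 55% of replicates each passing it, limit read from the data, passing the limit was not always enough; inconclusive = only one of those two conditions holds; inactive = neither condition holds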
GASC1 inh – KDM4C (human) demethylase inhibition | AID 720574 | GST-KDM4C 2-372, H3K9me3 peptide, LANCE TR-FRET | inhibition, % at 12.5 µM | Q9H3R0 | hit rate 0.15% among 96,000;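 active = mean replicate inhibition above about 25%, with at least 55% of replicates also reaching it, limit read from the data, passing the limit was not always enough; inconclusive = only one of those two conditions met; inactive = neither condition met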
Target sequence (Q9H3R0 2-372 limits assumed): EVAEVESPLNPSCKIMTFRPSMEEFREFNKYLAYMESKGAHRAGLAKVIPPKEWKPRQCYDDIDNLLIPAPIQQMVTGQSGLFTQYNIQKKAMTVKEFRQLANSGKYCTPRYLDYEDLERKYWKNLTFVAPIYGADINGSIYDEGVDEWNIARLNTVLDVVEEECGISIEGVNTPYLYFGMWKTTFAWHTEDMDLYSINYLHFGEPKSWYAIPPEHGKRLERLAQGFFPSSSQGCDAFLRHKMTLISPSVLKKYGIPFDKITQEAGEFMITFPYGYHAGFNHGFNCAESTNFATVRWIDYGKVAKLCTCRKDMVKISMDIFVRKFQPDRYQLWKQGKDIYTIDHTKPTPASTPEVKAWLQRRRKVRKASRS
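Material: GST-tagged GASC-1 (JMJD2C) catalytic fragment, aa 2-372. Input: enzyme final amount 10 nM. Medium: HEPES buffer, pH 7.5, plus ascorbate. Reagent: H3K9me3 peptide substrate, Fe(II), 2-oxoglutarate. Doses: single dose. Times: reaction 30 min RT, detection step 1 h RT. Measured by: LANCE TR-FRET. Evaluation: Fall in 671/618 emission ratio as inhibition.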
T cruzi growth-2 – Trypanosoma cruzi proliferation inhibition. shares compounds with T cruzi growth-1. T. cruzi beta-gal in NIH3T3, GalScreen luminescence, 90 h. inhibition, % at 8.35 µM. hit rate 72% among 5,600. AID 651739;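 active = mean replicate inhibition above about 95% and at least 55% of replicates individually reaching it, limit read from the data; inconclusive = only one of the two criteria is met; inactive = neither criterion is met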
T cruzi growth-3 – inhibitors of T. cruzi proliferation. inhibition, % at 2.09 µM. hit rate 21% among 5,600. T. cruzi beta-gal in NIH3T3, GalScreen luminescence, 90 h. shares compounds with T cruzi growth-1;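 active = mean inhibition above about 95%, with at least 55% of replicates also reaching it, limit read from the data; inconclusive = meets just one of the two conditions; inactive = meets neither condition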;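 note: plate controls were neutral control median for no effect and positive control median for full effect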
3T3 cytotox – kills mouse NIH/3T3 fibroblasts. shares compounds with T cruzi growth-1. NIH/3T3 viability, CellTiter-Glo ATP luminescence, 90 h. cytotoxicity (signal decrease), % at 8.35 µM. hit rate 14% among 5,600. AID 651742;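 active = mean signal decrease across replicates above about 35% based on untreated-well scatter, with enough replicates individually passing, limit read from the data; inconclusive = no rule stated though some were filed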;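 note: 0% = median of neutral control wells and 100% = median of positive control wells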
3T3 cytotox 2 – kills mouse NIH/3T3 fibroblasts; shares compounds with T cruzi growth-1; NIH/3T3 viability, CellTiter-Glo ATP luminescence, 90 h; inhibition, % at 24.9 µM; hit rate 56% among 5,600;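 active = mean loss of cell viability signal at or above a set limit, and enough replicates individually reaching it; inconclusive = meets only the mean limit or only the replicate share; inactive = meets neither condition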;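 note: 0% = median of neutral control wells and 100% = median of positive control wells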
* marks the source's active call; other numbers are inactive results; ? = inconclusive; · = no result shown; + = active, no number.

SMILES	IDH1 R132H inh	T cruzi growth-1	GASC1 inh	T cruzi growth-2	T cruzi growth-3	3T3 cytotox	3T3 cytotox 2
CN1c2ccc(-c3ccccc3)cc2[C@@H]2[C@@H](CCN2C(=O)Cc2ccccc2)[C@@H]1CO	·	101.8*	-1.8	103.1*	110.8*	-14.7	105.6*
C[C@@H]1CN([C@H](C)CO)C(=O)c2cc(Br)cnc2O[C@@H]1CN(C)C(=O)c1ccccn1	-0.7	·	1.3	·	·	·	·
N#C[C@H]1[C@H](c2ccc(-c3cccc(F)c3)cc2)[C@@H](CO)N1S(=O)(=O)c1cccc(F)c1	·	97.7*	-2.4	104.5*	58.8	41.3*	103.9*
COc1ccc(C#Cc2ccc([C@@H]3[C@H]4CN(S(=O)(=O)c5ccccc5)CCCCN4[C@H]3CO)cc2)cc1	·	45.6	0.1	·	·	·	·
O=C(C[C@H]1C[C@H]2c3cc(NC(=O)NC4CCCC4)ccc3O[C@H]2[C@H](CO)O1)NCc1ccccc1	0.1	53.1	0.6	·	·	·	·
Cn1cnc(S(=O)(=O)N2CCCCN3[C@H](C2)[C@@H](c2ccc(-c4ccc(F)cc4)cc2)[C@@H]3CO)c1	·	23.4	0.0	·	·	·	·
COC(=O)CCCCCCC(=O)N/N=C/c1ccccc1[N+](=O)[O-]	-0.3	·	·	·	·	·	·
O=C(O)CCc1ccc(-c2ccc(F)cc2)n1-c1cccc(C(=O)O)c1	-0.1	·	·	·	·	·	·
CO[C@@H](CN(C)S(=O)(=O)c1cccc(Cl)c1)[C@H](C)CN([C@@H](C)CO)S(=O)(=O)c1ccc(Cl)cc1	-0.4	102.7*	-0.2	?	23.0	?	75.6*
C[C@H]1CN([C@@H](C)CO)C(=O)c2cc(NC(=O)NC3CCCCC3)ccc2O[C@H]1CN(C)Cc1ccc(Cl)c(Cl)c1	0.4	93.7	-0.9	·	·	·	·
CCC(C)N1CCC2(CC1)N=c1c(c3c4c5c(C)c(O)c3c(O)c1=NC(=O)/C(C)=C\C=C[C@H](C)[C@H](O)[C@@H](C)[C@@H](O)[C@@H](C)[C@H](OC(C)=O)[C@H](C)[C@@H](OC)/C=C\O[C@@](C)(O5)C4=O)N2 (stereo not given in full)	0.0	·	·	·	·	·	·
COc1ccc(C2C(C(=O)c3ccco3)C(=O)C(=O)N2CCN(C)C)cc1OC (stereo not given)	6.9	·	·	·	·	·	·
Cc1cccc(NC(=O)CSc2nnc(-c3cccnc3)n2-c2ccccc2)c1C	0.6	·	·	·	·	·	·
C[C@@H]1CN([C@@H](C)CO)C(=O)Cc2cc(NC(=O)Nc3ccc(F)cc3)ccc2O[C@H]1CN(C)Cc1ccncc1	34.4*	67.9	0.7	·	·	·	·
Cc1ccccc1-c1nc(C#N)c(NCCN2CCOCC2)o1	0.0	·	·	·	·	·	·
COc1ccc(-c2cn(S(=O)(=O)c3ccccc3OC)nc2N)cc1OC	-0.9	·	·	·	·	·	·
CO[C@H]1C=C[C@@](C)(O)/C=C/C(=O)O[C@H](C)[C@@H](C)CC/C=C\1C	0.2	·	·	·	·	·	·
C[C@@H]1CN([C@@H](C)CO)C(=O)c2cc(NS(=O)(=O)c3ccc(Cl)cc3)ccc2O[C@@H]1CN(C)Cc1ccc(C(F)(F)F)cc1	1.1	125.6*	-4.0	95.6*	45.5	67.7*	104.1*
COc1ccc(NC(=O)Nc2ccc3c(c2)C(=O)N([C@H](C)CO)C[C@H](C)[C@@H](CN(C)Cc2ccc(Cl)c(Cl)c2)OCCCC[C@H](C)O3)cc1	·	123.3*	-0.3	?	115.7*	14.0	7.9
Cc1ccc(S(=O)(=O)Nc2ccc3c(c2)C(=O)N([C@@H](C)CO)C[C@@H](C)[C@H](CN(C)S(=O)(=O)c2ccccc2)OCCCC[C@H](C)O3)cc1	·	57.4	-0.4	·	·	·	·
COC(=O)c1cc(C(=O)NCc2ccccn2)cc([N+](=O)[O-])c1	0.1	·	·	·	·	·	·
CN1CCN(C(=O)[C@H]2[C@H](CO)[C@H]3Cn4c(cccc4=O)[C@@H]2N3Cc2ccncc2)CC1	·	+	1.2	-17.4	-2.2	-2.6	-13.7
CCCC#Cc1ccc([C@@H]2[C@@H](CO)N3CCCCN(Cc4cncnc4)C[C@@H]23)cc1	·	61.0	-1.0	·	·	·	·
C[C@H]1CN([C@@H](C)CO)C(=O)c2cc(NC(=O)Nc3cccc4ccccc34)ccc2O[C@H]1CN(C)Cc1ccccc1	-1.5	45.6	-1.5	·	·	·	·
Cc1cc(=O)[nH]c(SCCOc2c(C)ccc(C)c2Cl)n1	0.6	·	·	·	·	·	·
